Compounds with a hit are over-represented: about 1.4% of the library has one in this group of screens.
HTRA1 inhibitor – blocks human HTRA1 serine peptidase. recombinant HTRA1, FP-rhodamine activity-based probe, fluorescence polarization. inhibition, % at 5.96 µM. 340,000 tested, 0.5% active. AID 504803; in the data active = inhibition above about 36%;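 also: 0% = enzyme with DMSO and 100% = wells lacking enzyme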
ABHD4 inh – inhibits mouse alpha/beta hydrolase domain 4; Q8VD66; purified mABHD4, FP-Rh probe fluorescence polarization; inhibition, % at 8.92 µM; 370,000 tested, 0.54% active; AID 720543;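 active = inhibition exceeding the mean over every tested compound plus 3 SD, cut at about 30% in these data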;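 also: 0% = plate median of compound wells and 100% = S159A mutant with DMSO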
Target sequence (Q8VD66 whole entry, looked up, the tested form may be a part): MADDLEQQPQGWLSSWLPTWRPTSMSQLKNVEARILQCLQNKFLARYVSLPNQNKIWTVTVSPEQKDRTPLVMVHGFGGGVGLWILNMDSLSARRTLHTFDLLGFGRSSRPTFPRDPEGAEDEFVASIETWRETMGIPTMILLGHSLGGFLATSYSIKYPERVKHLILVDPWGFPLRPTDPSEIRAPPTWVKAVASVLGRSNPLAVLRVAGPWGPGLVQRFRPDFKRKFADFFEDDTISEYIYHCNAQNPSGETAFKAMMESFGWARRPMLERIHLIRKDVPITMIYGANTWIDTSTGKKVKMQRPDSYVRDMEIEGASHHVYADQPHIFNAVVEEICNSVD
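Test system: mouse ABHD4 enzyme, wild type. Reagent: FP-Rh fluorescent activity-based probe, added after compound pre-incubation. Timing: pre-incubation 45 min, probe exposure 60 min, at 25 °C. Technique: FP readout, ex 525 nm / em 598 nm. Benchmarks: high control S159A mutant with DMSO, low control median of compound wells.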
SIAE primary – human SIAE inhibition, primary screen; SIAE FP-Rh probe binding, fluorescence polarization; Q9HAT2; AID 1053197; inhibition, % at 9.66 µM; 370,000 tested, 0.69% active;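 active = inhibition above a cutoff: mean of compounds within the control limits plus 3 SD of those, cut at about 17% in these data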;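 also: 0% = plate median of compound wells and 100% = probe without SIAE protein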
RBBP9 inh – human RBBP9 hydrolase inhibition. recombinant RBBP9, FP-Rh probe fluorescence polarization. inhibition, % at 7.94 µM. 220,000 tested, 0.2% active. AID 1515;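 active = inhibition above the campaign mean of all tested compounds plus 3 SD, cut at about 14% in these data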;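 also: plate controls were DMSO wells with RBBP9 for no effect and wells lacking RBBP9 protein for full effect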
Target sequence (O75884 whole entry, looked up): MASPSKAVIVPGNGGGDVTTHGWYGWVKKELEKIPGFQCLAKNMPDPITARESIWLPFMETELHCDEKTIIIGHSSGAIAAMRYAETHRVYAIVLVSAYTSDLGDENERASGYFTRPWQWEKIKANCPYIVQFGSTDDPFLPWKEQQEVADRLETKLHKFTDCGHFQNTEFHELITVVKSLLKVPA
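System: RBBP9 protein / Buffer or medium: Tris/NaCl buffer pH 8.0 with 0.1% Pluronic / Probe or stimulus: Serine-hydrolase probe FP-Rh, 375 nM pre-mixing / Dosing: 7.94 µM single dose, 0.794% DMSO / Times: enzyme-compound preincubation 30 min, then probe labeling 45 min, 25 °C / Technique: fluorescence polarization (mP), excitation 525 nm, emission 598 nm / Replication: singlicate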
HTRA1 inh conf – HTRA1 (human) inhibition, confirmation; inhibition, % at 5.96 µM; shares compounds with HTRA1 inhibitor; 1,600 tested, 66% active; recombinant HTRA1, FP-rhodamine activity-based probe, fluorescence polarization;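 active = mean inhibition over three repeats above a set limit taken from the earlier primary screen, cut at about 37% in these data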;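 also: 0% = HTRA1 with DMSO and 100% = wells lacking HTRA1; inhibitors block probe binding so polarization drops and inhibition rises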
mABHD4 conf – ABHD4 (mouse) inhibition, FP confirmation. inhibition, % at 8.92 µM. AID 720658. 1,800 tested, 55% active. purified mABHD4, FP-Rh probe fluorescence polarization. shares compounds with ABHD4 inh;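 active = mean inhibition across replicates above the hit cutoff set in the primary screen, cut at about 30% in these data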;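 also: 0% = wild-type ABHD4 with DMSO and 100% = catalytically dead S159A mutant with DMSO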
* marks the source's active call; other numbers are inactive results.

What do the screens show for `CC1=NN(c2ccc(C)cc2)C(=O)/C1=C/c1ccc(-c2cc([N+](=O)[O-])ccc2O)o1`?
HTRA1 inhibitor: 46.4*; ABHD4 inh: 31.0*; SIAE primary: 13.2; HTRA1 inh conf: 52.9*; mABHD4 conf: 53.4*

What do the screens show for `COc1ccc(C(=O)Oc2ccc3ccc(=O)oc3c2)cc1`?
HTRA1 inhibitor: 2.4; ABHD4 inh: 0.2; SIAE primary: -9.5

What do the screens show for `CC(=O)c1sc(N/N=C\c2c(O)ccc3ccccc23)nc1C`?
HTRA1 inhibitor: 38.6*; ABHD4 inh: 31.1*; SIAE primary: 13.9; HTRA1 inh conf: 43.6*; mABHD4 conf: 28.0

What do the screens show for `Oc1ccc(/C=N/N(Cc2ccccc2)c2ccccc2)c(O)c1O`?
HTRA1 inhibitor: 67.8*; ABHD4 inh: 34.5*; SIAE primary: 15.3; RBBP9 inh: -11.3; HTRA1 inh conf: 55.2*; mABHD4 conf: 45.7*

How did CC1=NN(c2ccc(C(=O)O)cc2)C(=O)/C1=C/c1ccc(-c2ccccc2F)o1 do in these assays?
HTRA1 inhibitor: 0.2

Results for O=C(Nc1ccccc1C(=O)NCc1cccnc1)c1ccccc1F ?
HTRA1 inhibitor: 1.4; ABHD4 inh: -5.8; SIAE primary: -7.7

What do the screens show for `COc1ccc(N/N=C/c2c(C(=O)O)ccc3ccccc23)cc1`?
HTRA1 inhibitor: 8.0; ABHD4 inh: 20.5; SIAE primary: -2.7; RBBP9 inh: -6.4

Results for O=C1c2cc(O)cc(O)c2C(=O)c2c1cc(O)c([C@@H](CO)CCO)c2O ?
HTRA1 inhibitor: 39.1*; ABHD4 inh: 56.4*; SIAE primary: 10.1; HTRA1 inh conf: 20.1; mABHD4 conf: 51.1*

How did COc1ccc(N2C3=C(CC4=C2CCCC4=O)C(=O)CCC3)cc1 do in these assays?
HTRA1 inhibitor: 76.4*; ABHD4 inh: 59.3*; SIAE primary: 13.6; RBBP9 inh: -1.6; HTRA1 inh conf: 67.8*; mABHD4 conf: 15.9

How did Cc1c(C)n(CCCN(C)C)c2ncnc(NC3CCCCC3)c12 do in these assays?
HTRA1 inhibitor: -10.8; ABHD4 inh: 4.2; SIAE primary: 6.2

What do the screens show for `Cc1ccc(C2=C(O)C(=O)C(c3ccc(C)cc3)=C(O)C2=O)cc1`?
HTRA1 inhibitor: 84.8*; ABHD4 inh: 45.8*; SIAE primary: 17.0; HTRA1 inh conf: 97.7*; mABHD4 conf: 60.4*

Results for O=[N+]([O-])c1cc(Cl)cc(/C=N/NC(=S)Nc2ccc(S(=O)(=O)N3CCOCC3)cc2)c1O ?
HTRA1 inhibitor: 61.8*; ABHD4 inh: 56.8*; SIAE primary: 12.6; RBBP9 inh: 6.4; HTRA1 inh conf: 58.7*; mABHD4 conf: 118.2*

Results for CC(C#N)(NC(=O)CN1CCN(S(=O)(=O)c2cccc(F)c2)CC1)C1CC1 (configuration not stated) ?
HTRA1 inhibitor: 2.9; ABHD4 inh: 2.8; SIAE primary: -9.6

How did COc1cc(C2Nc3c(F)cccc3C3C=CCC32)cc(Br)c1OC (configuration not stated) do in these assays?
HTRA1 inhibitor: -3.7; ABHD4 inh: 4.7; SIAE primary: 4.0; RBBP9 inh: -10.1

What do the screens show for `Cc1ccc(S(=O)(=O)Nc2cc(Cl)c(O)c3ncccc23)cc1`?
HTRA1 inhibitor: 70.4*; ABHD4 inh: 48.5*; SIAE primary: 16.9; HTRA1 inh conf: 54.5*; mABHD4 conf: 56.9*

What do the screens show for `CO[C@H]1/C=C/O[C@@]2(C)Oc3c(C)c(O)c4c(O)c(c(C=NN5CCN(C)CC5)c(O)c4c3C2=O)NC(=O)/C(C)=C\C=C\[C@H](C)[C@H](O)[C@@H](C)[C@@H](O)[C@@H](C)[C@H](OC(C)=O)[C@@H]1C`?
HTRA1 inhibitor: 36.3*; ABHD4 inh: 34.6*; SIAE primary: 5.8; HTRA1 inh conf: 7.2; mABHD4 conf: 3.0

Results for CC1OC(Nc2cccc3ccccc23)C(O)C(O)C1O (configuration not stated) ?
HTRA1 inhibitor: 43.1*; ABHD4 inh: 35.9*; SIAE primary: 1.2; RBBP9 inh: 3.9; HTRA1 inh conf: 12.1; mABHD4 conf: 1.5

How did COc1cc(N=C2C(=O)N3c4c(cccc42)C(C)=CC3(C)C)cc(OC)c1 do in these assays?
HTRA1 inhibitor: 4.8; ABHD4 inh: 21.2; SIAE primary: 1.0; RBBP9 inh: 0.1

What do the screens show for `CC(NC(=O)CN1CCN(S(=O)(=O)c2ccc(Br)cc2)CC1)c1ccccc1` (configuration not stated)?
HTRA1 inhibitor: -3.5; ABHD4 inh: -10.5; SIAE primary: 1.1

What do the screens show for `CC(=O)Nc1nc2ncccn2c1-c1ccc(C)cc1`?
ABHD4 inh: 0.7; SIAE primary: -4.1

What do the screens show for `Cc1cc(C)cc(NC(=O)Cn2cc3c(n2)CCCCC3)c1`?
RBBP9 inh: 2.5

How did O=[N+]([O-])c1ccc(Cl)c2c1C1C=CCC1C(c1ccccn1)N2 (configuration not stated) do in these assays?
HTRA1 inhibitor: 59.8*; ABHD4 inh: 43.1*; SIAE primary: 11.6; RBBP9 inh: 1.0; HTRA1 inh conf: 43.2*; mABHD4 conf: 73.7*

How did COc1ccc(Oc2ccc(-c3ccn[nH]3)cc2)cc1 do in these assays?
HTRA1 inhibitor: -18.1; ABHD4 inh: -5.1; SIAE primary: -0.7; RBBP9 inh: -4.1

How did CN(C)N=Nc1ccc(-c2cn(Cc3ccccc3)cn2)cc1 do in these assays?
HTRA1 inhibitor: 0.9; ABHD4 inh: 3.2; SIAE primary: -0.2

What do the screens show for `O=C(NCc1ccccc1)c1ccc2nc(-c3ccco3)c(-c3ccco3)nc2c1`?
HTRA1 inhibitor: 62.9*; ABHD4 inh: 54.1*; SIAE primary: 34.5*; RBBP9 inh: 4.1; HTRA1 inh conf: 21.6; mABHD4 conf: 37.9*

What do the screens show for `Cc1ccccc1Cn1cnc2c(cnn2C(C)(C)C)c1=O`?
HTRA1 inhibitor: -3.4; ABHD4 inh: -1.7; SIAE primary: 4.5; RBBP9 inh: -1.6

What do the screens show for `Cc1ccc2nc(/C(C#N)=C/c3ccc(O)c(O)c3)[nH]c2c1`?
HTRA1 inhibitor: 66.8*; ABHD4 inh: 54.7*; SIAE primary: 16.2; HTRA1 inh conf: 92.0*; mABHD4 conf: 52.1*

How did Oc1c(Cl)cc(Cl)c2c1NCCC2 do in these assays?
HTRA1 inhibitor: 51.5*; ABHD4 inh: 38.0*; SIAE primary: 14.4; RBBP9 inh: 8.5; HTRA1 inh conf: 30.1; mABHD4 conf: 37.4*

What do the screens show for `CCOc1ccc(-n2c(SCC(=O)c3ccc4ccccc4c3)nnc2-c2ccc(OC)cc2)cc1`?
ABHD4 inh: -2.6; SIAE primary: -2.4

How did COC(=O)c1sc(-c2ccccc2)cc1NC(=O)C1CC1 do in these assays?
HTRA1 inhibitor: -23.6; ABHD4 inh: -10.4; SIAE primary: -0.3; RBBP9 inh: -11.7
